Results: ChEMBL document CHEMBL4725316, “Discovery of novel anti-breast cancer agents derived from deguelin as inhibitors of heat shock protein 90 (HSP90)” (Bioorg Med Chem Lett, 2020)
pIC50: −log10 of the molar value. The source made the active and inactive calls. No cut-off for these calls is given here.

Tests used:
JIMT-1 [1] = test: Cytotoxicity against human JIMT-1 cells assessed as reduction in cell viability at 10 uM incubated for 72 hrs by MTS assay relative to control; format: functional; details: JIMT-1, read-out: INH
Procedure, shortened: (§1)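 Single-concentration primary screen: trastuzumab-sensitive BT474, trastuzumab-resistant JIMT-1 (HER2-positive breast cancer) or normal human embryonic kidney HEK293 cells exposed to compound at 10 μM for 72 h; viability by MTS assay versus DMSO control. Mean ± SEM of at least three independent experiments; Student's t-test.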

BT-474 [2] = test: Cytotoxicity against human BT-474 cells assessed as reduction in cell viability at 10 uM incubated for 72 hrs by MTS assay relative to control; format: functional; details: BT-474, read-out: INH; procedure, shortened: as §1
[3] = target: T1, Heat shock protein HSP90 (Homo sapiens) (UniProt P07900+P08238); test: Inhibition of HSP90 in human JIMT-1 cells assessed as reduction in HSP70 expression at 10 uM incubated for 24 hrs by DAPI staining based confocal microscopy; format: cell-based
Procedure, shortened: (§2)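 Immunocytochemistry: cells treated 24 h with compound (10 μM) or geldanamycin (0.3 μM), immunostained for HSP70 with DAPI nuclear counterstain, imaged by confocal microscopy at ×500 original magnification.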

[4] = target: T1, Heat shock protein HSP90 (Homo sapiens); test: Inhibition of HSP90 in human JIMT-1 cells assessed as reduction in HER2 phosphorylation at 5 uM incubated for 72 hrs by immunoblot analysis; format: cell-based
Procedure, shortened: (§3)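 BT474 and JIMT-1 cells treated 72 h with indicated compound concentrations or vehicle; 30 μg total lysate protein resolved by SDS-PAGE and immunoblotted for HER2, phospho-HER2 (Tyr1221/1222), EGFR, phospho-EGFR (Tyr1068), survivin, HSP90 and HSP70, with actin as loading control.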

[5] = target: T1, Heat shock protein HSP90 (Homo sapiens); test: Inhibition of HSP90 in human BT-474 cells assessed as reduction in HSP90 expression at 10 uM incubated for 72 hrs by immunoblot analysis; format: cell-based; procedure, shortened: as §3
[6] = target: T1, Heat shock protein HSP90 (Homo sapiens); test: Inhibition of HSP90 in human BT-474 cells assessed as reduction in HSP70 expression at 10 uM incubated for 24 hrs by DAPI staining based confocal microscopy; format: cell-based; procedure, shortened: as §2
[7] = target: T1, Heat shock protein HSP90 (Homo sapiens); test: Inhibition of HSP90 in human JIMT-1 cells assessed as reduction in HSP90 expression at 5 uM incubated for 72 hrs by immunoblot analysis; format: cell-based; procedure, shortened: as §3
[8] = target: T1, Heat shock protein HSP90 (Homo sapiens); test: Inhibition of HSP90 in human BT-474 cells assessed as reduction in HER2 expression at 10 uM incubated for 72 hrs by immunoblot analysis; format: cell-based; procedure, shortened: as §3
[9] = target: T1, Heat shock protein HSP90 (Homo sapiens); test: Inhibition of HSP90 in human JIMT-1 cells assessed as reduction in survivin expression at 5 uM incubated for 72 hrs by immunoblot analysis; format: cell-based; procedure, shortened: as §3
BT-474 [10] = test: Cytotoxicity against human BT-474 cells assessed as reduction in cell viability incubated for 72 hrs by MTS assay; format: functional, cell-based
Procedure, shortened: (§4)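 Dose-response in BT474 (trastuzumab-sensitive) and JIMT-1 (trastuzumab-resistant) HER2-positive breast cancer cells: compound at 0.1, 0.5, 1, 5, 10 or 20 μM for 72 h, viability by MTS assay. IC50 with 95% confidence intervals calculated from the curves; mean ± SEM of at least three independent experiments, one-way ANOVA with Bonferroni post hoc test versus DMSO control.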

[11] = target: T1, Heat shock protein HSP90 (Homo sapiens); test: Inhibition of HSP90 in human BT-474 cells assessed as reduction in EGFR phosphorylation at 10 uM incubated for 72 hrs by immunoblot analysis; format: cell-based; procedure, shortened: as §3
[12] = target: T1, Heat shock protein HSP90 (Homo sapiens); test: Inhibition of HSP90 in human JIMT-1 cells assessed as reduction in HER2 expression at 5 uM incubated for 72 hrs by immunoblot analysis; format: cell-based; procedure, shortened: as §3
JIMT-1 [13] = test: Cytotoxicity against human JIMT-1 cells assessed as reduction in cell viability incubated for 72 hrs by MTS assay; format: functional, cell-based; procedure, shortened: as §4
[14] = target: T1, Heat shock protein HSP90 (Homo sapiens); test: Inhibition of HSP90 in human JIMT-1 cells assessed as reduction in EGFR phosphorylation at 5 uM incubated for 72 hrs by immunoblot analysis; format: cell-based; procedure, shortened: as §3
[15] = target: T1, Heat shock protein HSP90 (Homo sapiens); test: Inhibition of HSP90 in human BT-474 cells assessed as reduction in HER2 phosphorylation at 10 uM incubated for 72 hrs by immunoblot analysis; format: cell-based; procedure, shortened: as §3
HEK293 = test: Cytotoxicity against human HEK293 cells assessed as reduction in cell viability at 10 uM incubated for 72 hrs by MTS assay; format: cell-based; details: hek293, 72 h; procedure, shortened: as §1
[16] = target: T1, Heat shock protein HSP90 (Homo sapiens); test: Inhibition of HSP90 in human BT-474 cells assessed as reduction in HSP70 expression at 10 uM incubated for 72 hrs by immunoblot analysis; format: cell-based; procedure, shortened: as §3
[17] = target: T1, Heat shock protein HSP90 (Homo sapiens); test: Inhibition of HSP90 in human BT-474 cells assessed as reduction in EGFR expression at 10 uM incubated for 72 hrs by immunoblot analysis; format: cell-based; procedure, shortened: as §3
[18] = target: T1, Heat shock protein HSP90 (Homo sapiens); test: Inhibition of HSP90 in human JIMT-1 cells assessed as reduction in HSP70 expression at 5 uM incubated for 72 hrs by immunoblot analysis; format: cell-based; procedure, shortened: as §3
[19] = target: T1, Heat shock protein HSP90 (Homo sapiens); test: Inhibition of HSP90 in human JIMT-1 cells assessed as reduction in EGFR expression at 5 uM incubated for 72 hrs by immunoblot analysis; format: cell-based; procedure, shortened: as §3
[20] = target: T1, Heat shock protein HSP90 (Homo sapiens); test: Inhibition of HSP90 in human BT-474 cells assessed as reduction in survivin expression at 10 uM incubated for 72 hrs by immunoblot analysis; format: cell-based; procedure, shortened: as §3

## COc1cc(NC(=O)c2ccc3c(c2OC)C=CC(C)(C)O3)ccc1OCCCN1CCCCC1
JIMT-1 [1]
  inhibition at 10 µM: > 50%
BT-474 [2]
  inhibition at 10 µM: > 50%

## COc1cc(NC(=O)c2ccc3c(c2OC)C=CC(C)(C)O3)ccc1OCCCC1CCN(CCO)CC1
JIMT-1 [1]
  inhibition at 10 µM: > 50%
BT-474 [2]
  inhibition at 10 µM: > 50%

## COc1cc(NC(=O)c2ccc3c(c2OC)C=CC(C)(C)O3)ccc1OCCC1CCCCN1 (centres undefined)
[3]
  inhibition: inactive
JIMT-1 [1]
  inhibition at 10 µM: > 50%
[4]
  inhibition: Active
[5]
  inhibition: inactive
[6]
  inhibition: inactive
[7]
  inhibition: inactive
[8]
  inhibition: Active
[9]
  inhibition: Active
BT-474 [10]
  Activity: Dose-dependent effect
BT-474 [10]; BT-474, 72 h
  pIC50: 5.07
[11]
  inhibition: Active
[12]
  inhibition: Active
JIMT-1 [13]
  Activity: Dose-dependent effect
JIMT-1 [13]; JIMT-1, 72 h
  pIC50: 5.35
[14]
  inhibition: Active
[15]
  inhibition: Active
HEK293
  Activity: Non-Toxic
[16]
  inhibition: inactive
[17]
  inhibition: Active
BT-474 [2]
  inhibition at 10 µM: > 50%
[18]
  inhibition: inactive
[19]
  inhibition: Active
[20]
  inhibition: Active

## COc1cc(NC(=O)c2ccc3c(c2OC)C=CC(C)(C)O3)ccc1OCCC1CCCCN1C (centres undefined)
JIMT-1 [1]
  inhibition at 10 µM: > 50%
BT-474 [2]
  inhibition at 10 µM: > 50%

## COc1cc(NC(=O)c2ccc3c(c2OC)C=CC(C)(C)O3)ccc1OCCCC1CCN(C)CC1
JIMT-1 [1]
  inhibition at 10 µM: > 50%
BT-474 [2]
  inhibition at 10 µM: > 50%

## COc1cc(NC(=O)c2ccc3c(c2OC)C=CC(C)(C)O3)ccc1OCC1CCN(C)CC1
JIMT-1 [1]
  inhibition at 10 µM: > 50%
BT-474 [2]
  inhibition at 10 µM: > 50%

## COc1cc(NC(=O)c2ccc3c(c2OC)C=CC(C)(C)O3)ccc1OCC1CCNCC1
JIMT-1 [1]
  inhibition at 10 µM: > 50%
BT-474 [2]
  inhibition at 10 µM: > 50%

## COc1cc(NC(=O)c2ccc3c(c2OC)C=CC(C)(C)O3)ccc1OCCCC1CCNCC1
JIMT-1 [1]
  inhibition at 10 µM: > 50%
BT-474 [2]
  inhibition at 10 µM: > 50%

## COc1cc(NC(=O)c2ccc3c(c2OC)C=CC(C)(C)O3)ccc1OCCCC1CCCCN1 (centres undefined)
JIMT-1 [1]
  inhibition at 10 µM: > 50%
BT-474 [2]
  inhibition at 10 µM: > 50%
